Measurements taken from ChEMBL document CHEMBL1145751, “Discovery of (aryloxopropenyl)pyrrolyl hydroxyamides as selective inhibitors of class IIa histone deacetylase homologue HD1-A” (J Med Chem, 2003).
Non-standard residues stand in square brackets, D forms with d. Residues, ends and D or L forms follow the SMILES beside them. ξ: configuration not given here. Aoe(9ξ) = N[C@@H](CCCCCC(=O)C1CO1)C(=O)O; dPip = O=C(O)[C@H]1CCCCN1

Assays:
[1] = Inhibitory activity afgainst maize Histone deacetylase 1-A; parameters: species or system Zea mays
[2] = Inhibitory activity against maize Histone deacetylase 1-B; parameters: species or system Zea mays
Histone deacetylase HD2 = biological target: T1, Histone deacetylase HD2 (Zea mays, UniProt Q94F81); assay: Tested for maize Histone deacetylase 2 inhibitory activity
T1 sequence (Q94F81 whole entry): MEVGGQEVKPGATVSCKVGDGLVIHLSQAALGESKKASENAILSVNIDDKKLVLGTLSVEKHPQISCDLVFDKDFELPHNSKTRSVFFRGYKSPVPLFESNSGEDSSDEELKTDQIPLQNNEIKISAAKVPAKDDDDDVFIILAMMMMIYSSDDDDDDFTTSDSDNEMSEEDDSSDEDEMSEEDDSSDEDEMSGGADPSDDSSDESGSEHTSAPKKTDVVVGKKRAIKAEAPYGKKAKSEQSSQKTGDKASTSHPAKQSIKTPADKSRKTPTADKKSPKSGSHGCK
Procedure, shortened: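 Purified maize HD2 enzyme was incubated with compounds and [³H]-acetate pre-labeled chicken reticulocyte histones (added from a 4 mg/mL stock) for 30 min at 30 °C. The reaction was stopped with HCl/acetate, and released [³H]-acetate was extracted into ethyl acetate. The upper phase was counted by liquid scintillation. IC50 is the mean of at least three separate experiments.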

[3] = Fold selectivity for classIIa HDAC
Histone deacetylase 1 [4] = biological target: T2, Histone deacetylase 1 (Homo sapiens, UniProt Q13547); assay: Inhibition of Histone deacetylase 1 induced acetylated histone in mammalian cells.; format: cell-based
[5] = biological target: T3, Protein deacetylase HDAC6 (Homo sapiens, UniProt Q9UBN7); assay: (§1) Tested for inhibition of Histone deacetylase 6 induced acetylated tubulin in mammalian cells.; format: cell-based
T3 sequence (Q9UBN7 whole entry): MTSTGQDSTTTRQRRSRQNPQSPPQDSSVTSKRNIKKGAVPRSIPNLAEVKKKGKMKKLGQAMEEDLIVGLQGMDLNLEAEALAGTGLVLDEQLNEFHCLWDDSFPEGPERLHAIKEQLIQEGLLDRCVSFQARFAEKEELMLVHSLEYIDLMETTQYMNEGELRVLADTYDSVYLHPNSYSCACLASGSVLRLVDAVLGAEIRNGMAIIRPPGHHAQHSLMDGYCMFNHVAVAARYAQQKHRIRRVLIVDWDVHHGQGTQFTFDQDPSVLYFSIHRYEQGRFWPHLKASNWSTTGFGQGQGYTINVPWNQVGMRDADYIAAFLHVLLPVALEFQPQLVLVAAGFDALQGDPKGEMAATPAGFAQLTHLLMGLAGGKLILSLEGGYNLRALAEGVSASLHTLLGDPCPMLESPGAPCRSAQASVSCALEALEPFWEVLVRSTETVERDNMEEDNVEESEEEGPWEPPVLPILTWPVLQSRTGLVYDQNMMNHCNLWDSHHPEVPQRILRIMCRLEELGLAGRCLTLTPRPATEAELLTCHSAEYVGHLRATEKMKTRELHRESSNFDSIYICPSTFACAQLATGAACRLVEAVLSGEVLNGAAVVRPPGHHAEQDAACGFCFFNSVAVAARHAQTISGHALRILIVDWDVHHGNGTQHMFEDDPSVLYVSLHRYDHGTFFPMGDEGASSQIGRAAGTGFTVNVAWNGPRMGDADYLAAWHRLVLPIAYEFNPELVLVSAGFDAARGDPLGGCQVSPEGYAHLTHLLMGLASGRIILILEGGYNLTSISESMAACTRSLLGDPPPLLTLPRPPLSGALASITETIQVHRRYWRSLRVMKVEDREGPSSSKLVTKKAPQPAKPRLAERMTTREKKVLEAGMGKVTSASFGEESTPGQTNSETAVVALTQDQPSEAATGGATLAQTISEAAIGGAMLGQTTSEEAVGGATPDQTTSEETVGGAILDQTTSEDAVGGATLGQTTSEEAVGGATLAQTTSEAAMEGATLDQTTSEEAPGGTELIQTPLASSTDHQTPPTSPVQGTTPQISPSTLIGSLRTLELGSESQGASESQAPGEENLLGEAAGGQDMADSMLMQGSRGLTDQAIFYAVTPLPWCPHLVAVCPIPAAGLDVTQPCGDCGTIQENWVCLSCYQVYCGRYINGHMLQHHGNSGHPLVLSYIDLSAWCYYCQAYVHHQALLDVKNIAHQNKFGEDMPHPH

Histone deacetylase 4 = Histone deacetylase 4 (Homo sapiens, UniProt P56524); assay: Inhibition of Histone deacetylase 4 in mammalian cells.; format: cell-based
[6] = as §1; format: cell-based
[7] = Inhibition of Histone deacetylase 4 in mammalian cells; format: cell-based
Histone deacetylase 1 [8] = biological target: T2, Histone deacetylase 1; assay: Inhibition of Histone deacetylase 1 induced acetylated histone in mammalian cells; format: cell-based

T2 sequence (Q13547 whole entry): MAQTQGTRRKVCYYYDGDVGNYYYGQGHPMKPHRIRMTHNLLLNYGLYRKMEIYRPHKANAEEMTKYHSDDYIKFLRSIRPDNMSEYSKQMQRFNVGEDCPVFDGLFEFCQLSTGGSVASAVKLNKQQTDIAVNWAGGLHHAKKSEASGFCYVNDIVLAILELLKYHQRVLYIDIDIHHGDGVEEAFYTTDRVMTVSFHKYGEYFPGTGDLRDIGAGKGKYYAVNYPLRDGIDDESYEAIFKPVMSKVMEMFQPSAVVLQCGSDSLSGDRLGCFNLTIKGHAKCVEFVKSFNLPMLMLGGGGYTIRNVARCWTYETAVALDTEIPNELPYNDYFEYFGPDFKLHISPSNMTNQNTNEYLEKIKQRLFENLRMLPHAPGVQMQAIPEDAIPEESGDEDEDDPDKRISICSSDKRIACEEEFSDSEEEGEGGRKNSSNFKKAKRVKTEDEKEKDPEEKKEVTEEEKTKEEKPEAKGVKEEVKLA
Chain of Histone deacetylase 4 (P56524 whole entry): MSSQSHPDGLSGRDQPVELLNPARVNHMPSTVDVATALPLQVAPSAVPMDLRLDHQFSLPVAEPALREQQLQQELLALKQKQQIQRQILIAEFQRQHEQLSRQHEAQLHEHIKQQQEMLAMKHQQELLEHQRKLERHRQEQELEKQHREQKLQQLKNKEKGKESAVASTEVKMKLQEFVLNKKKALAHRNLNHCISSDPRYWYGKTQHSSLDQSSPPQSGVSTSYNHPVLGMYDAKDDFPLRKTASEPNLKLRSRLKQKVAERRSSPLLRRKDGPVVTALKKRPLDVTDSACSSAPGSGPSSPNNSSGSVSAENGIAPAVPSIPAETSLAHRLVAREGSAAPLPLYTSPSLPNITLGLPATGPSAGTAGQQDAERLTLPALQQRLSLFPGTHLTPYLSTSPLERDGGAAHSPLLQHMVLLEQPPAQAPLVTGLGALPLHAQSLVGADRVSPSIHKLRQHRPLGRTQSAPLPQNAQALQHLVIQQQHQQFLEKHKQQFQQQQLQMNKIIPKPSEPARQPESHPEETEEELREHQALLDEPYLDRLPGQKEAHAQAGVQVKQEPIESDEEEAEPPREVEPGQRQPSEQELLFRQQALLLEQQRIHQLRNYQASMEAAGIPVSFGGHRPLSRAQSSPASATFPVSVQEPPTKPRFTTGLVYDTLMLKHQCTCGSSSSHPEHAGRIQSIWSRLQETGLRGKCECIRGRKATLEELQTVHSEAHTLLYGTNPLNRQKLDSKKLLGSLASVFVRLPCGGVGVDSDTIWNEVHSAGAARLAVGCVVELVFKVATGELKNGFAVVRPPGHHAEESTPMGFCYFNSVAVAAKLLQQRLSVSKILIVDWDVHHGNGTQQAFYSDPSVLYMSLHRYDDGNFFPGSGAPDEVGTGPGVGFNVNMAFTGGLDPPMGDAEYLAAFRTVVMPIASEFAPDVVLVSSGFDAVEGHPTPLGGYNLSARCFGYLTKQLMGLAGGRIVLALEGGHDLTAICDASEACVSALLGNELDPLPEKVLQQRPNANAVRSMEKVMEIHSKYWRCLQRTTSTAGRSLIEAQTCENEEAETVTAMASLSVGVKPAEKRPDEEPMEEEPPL

SMILES	IC50 [1]	IC50 [2]	IC50 (Histone deacetylase HD2)	Fold selectivity [3]	also measured
C/C=C1\NC(=O)[C@H]2CSSCC/C=C/[C@H](CC(=O)N[C@H](C(C)C)C(=O)N2)OC(=O)[C@H](C(C)C)NC1=O [ROMIDEPSIN]					EC50 (Histone deacetylase 1 [4]): 36000 nM
C[C@@H]1NC(=O)[C@H](CCCCCC(=O)C2CO2)NC(=O)[C@H]2CCCN2C(=O)[C@H](C)NC1=O (some centres undefined)					EC50 [5]: 360000 nM; EC50 (Histone deacetylase 1 [4]): 110 nM; IC50 (Histone deacetylase 4): 0.3 nM
Cn1cc(/C=C/C(=O)c2ccccc2)cc1/C=C/C(=O)NO	200 nM	300 nM	280 nM		
O=C(CCCCC[C@@H]1NC(=O)[C@H]2CCCCN2C(=O)[C@H](Cc2ccccc2)NC(=O)[C@H](Cc2ccccc2)NC1=O)C1CO1 (some centres undefined) [TRAPOXIN A] (cyclo(FF[dPip][Aoe(9ξ)]))					EC50 [5]: 524000 nM; EC50 (Histone deacetylase 1 [8]): 820 nM
C[C@@H]1NC(=O)[C@H](CCCCCC(=O)NO)NC(=O)[C@H]2CCCN2C(=O)[C@H](C)NC1=O					EC50 [5]: 19000 nM; EC50 (Histone deacetylase 1 [4]): 1900 nM; IC50 (Histone deacetylase 4): 2.7 nM
Cn1cc(/C=C/C(=O)c2cccc(Cl)c2)cc1/C=C/C(=O)NO	400 nM	31400 nM	24200 nM	78	

Further lines, with some results ahead:

IC50 [1]	IC50 [2]	IC50 (Histone deacetylase HD2)	Fold selectivity [3]	SMILES	also measured
60 nM	400 nM	270 nM	7	Cc1ccccc1C(=O)/C=C/c1cc(/C=C/C(=O)NO)n(C)c1	
50 nM	1600 nM	5200 nM	32	Cn1cc(/C=C/C(=O)c2ccccc2Cl)cc1/C=C/C(=O)NO	
200 nM	2500 nM	7900 nM	12	Cc1cccc(C(=O)/C=C/c2cc(/C=C/C(=O)NO)n(C)c2)c1	
0.8 nM	0.4 nM			CC(/C=C/C(=O)NO)=C\[C@@H](C)C(=O)c1ccc(N(C)C)cc1 [TRICHOSTATIN]	EC50 [6]: 8600 nM; IC50 [7]: 38 nM
500 nM	4800 nM	10200 nM	10	Cc1ccc(C(=O)/C=C/c2cc(/C=C/C(=O)NO)n(C)c2)cc1	
18600 nM	29400 nM	25200 nM		Cn1cc(/C=C/C(=O)c2ccc(Cl)cc2)cc1/C=C/C(=O)NO	
